The record followed here is ChEMBL document CHEMBL5236592, “Induction of Ferroptosis in Glioblastoma and Ovarian Cancers by a New Pyrrole Tubulin Assembly Inhibitor” (J Med Chem, 2022).

Calls of active or inactive are those of the source. The calls are words filed in the database; no cut-off is given here.

Series [1] has as its system Mus musculus. Put plainly: Upregulation of Ttc35 mRNA expression in tumor of BALB/C nu/nu mouse xenografted with human SK-OV-3 cells at 25 mg/kg, ip administered every 2 days for 40 days by qPCR analysis. The note with it: time 40.0 day. It counts as functional, organism-based. A digest of the protocol:
(§1)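 Female BALB/c nu/nu mice, 10 weeks old, 4 per group. Inoculated s.c. with 1 × 10^8 cells/mL of log-phase U-87 MG or SKOV-3 cells. Dosed i.p. with 100 μL at 25 mg/kg every 2 days; controls got 100 μL saline. Tumors harvested on day 40. RNA extracted from about 20 mg of tissue. qPCR panel of 69 genes, 40 cycles (94 °C 20 s, 60 °C 34 s). Analysed by 2–ΔΔCt; fold ≥1.5 taken as increased.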
In general terms: A xenograft is tissue or cells of one species grown in another, often human tumour cells in immunodeficient mice.

Series [2] concerns U-87MG ATCC. Put plainly: Antitumor activity against human U-87 MG cells xenografted in BALB/C nu/nu mouse assessed as reduction in Ki67 expression in tumor at 25 mg/kg, ip administered every 2 days for 40 days by immunofluoresence staining based assay. Type of series: functional, organism-based. The settings on record: time 40.0 day. A digest of the protocol: (§2)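 Female BALB/c nu/nu mice, 10 weeks old, 4 per group. Received subcutaneous U-87 MG or SKOV-3 cells (1 × 10^8 cells/mL, harvested in log phase). Dosed ip with 100 μL at 25 mg/kg every 2 days; controls got 100 μL saline on the same schedule. Sacrificed at 40 days; tumors weighed, volume = ab²/2. Tumor sections (6 μm, paraffin) stained by immunofluorescence for Ki67 or CD31 with Alexa Fluor 488 secondary.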

Series [3] relates to U-87MG ATCC. Put plainly: Induction of ferroptosis-mediated antitumor activity against human U-87 MG cells xenografted in BALB/C nu/nu mouse assessed as reduction in ATP level in tumor at 25 mg/kg, ip administered every 2 days for 40 days by biochemical analysis. It counts as functional, organism-based. The note with it: time 40.0 day. A digest of the protocol:
(§3)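 U-87 MG or SKOV-3 sc xenografts (1 × 10^8 cells/mL) in female BALB/c nu/nu mice, 4 per group. Given 25 mg/kg ip in 100 μL every 2 days, or saline. Tumors harvested on day 40 and assayed for LPO, MDA, lactic acid, total glutathione (GSH + GSSG), ATP and Fe2+.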

For series [4], the system named is Mus musculus. Put plainly: Upregulation of Cs mRNA expression in tumor of BALB/C nu/nu mouse xenografted with human U-87 MG cells at 25 mg/kg, ip administered every 2 days for 40 days by qPCR analysis. It counts as functional, organism-based. The settings on record: time 40.0 day. Summed up: (§4)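 Female BALB/c nu/nu mice bearing sc U-87 MG or SKOV-3 xenografts were dosed ip at 25 mg/kg (100 μL) every 2 days, or given saline, and tumors were taken at day 40. RNA was extracted from about 20 mg of tissue. qPCR ran 40 cycles (95 °C 15 min; 94 °C 20 s; 60 °C 34 s) on a 69-gene panel. Fold change was by 2^–ΔΔCt, with ≥1.5 counted as increased.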

In series [5] the test system is U-87MG ATCC. Description: Induction of ferroptosis-mediated antitumor activity against human U-87 MG cells xenografted in BALB/C nu/nu mouse assessed as increase in lactic acid level in tumor at 25 mg/kg, ip administered every 2 days for 40 days by biochemical analysis. It counts as functional, organism-based. The note with it: time 40.0 day. Summed up: as §3
The subject of the next series is T-cell line. Description: Cytotoxicity against human primary T-lymphocytes assessed as reduction in cell viability at 1 to 2.5 uM incubated for 48 to 72 hrs by Annexin V- APC/PI staining based flow cytometry analysis. Type of series: toxicity. The settings on record: dose lower 1 µM, time lower 48 hrs, dose upper 2.5 µM, time upper 72 hrs. Summed up:
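T lymphocytes negatively selected from healthy-donor PBMCs isolated by density gradient. Cultured at 1.5 × 10^6/mL with 0.1, 1.0 or 2.5 μM compound, DMSO vehicle or untreated, for 48 or 72 h. Stained with annexin V-APC and propidium iodide; early and late apoptotic fractions counted by flow cytometry.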
For orientation: Flow cytometry measures light scatter and fluorescence of single cells or particles in a stream.

Series [6] concerns Mus musculus. Put plainly: Upregulation of Cisd1 mRNA expression in tumor of BALB/C nu/nu mouse xenografted with human SK-OV-3 cells at 25 mg/kg, ip administered every 2 days for 40 days by qPCR analysis. It counts as functional, organism-based. The note with it: time 40.0 day. A digest of the protocol: as §4
The test system of series [7] is Mus musculus. Put plainly: Upregulation of Gss mRNA expression in tumor of BALB/C nu/nu mouse xenografted with human SK-OV-3 cells at 25 mg/kg, ip administered every 2 days for 40 days by qPCR analysis. It counts as functional, organism-based. The settings on record: time 40.0 day. Summed up: as §1
The subject of series [8] is Mus musculus. Put plainly: Upregulation of Fancd2 mRNA expression in tumor of BALB/C nu/nu mouse xenografted with human U-87 MG cells at 25 mg/kg, ip administered every 2 days for 40 days by qPCR analysis. Type of series: functional, organism-based. The settings on record: time 40.0 day. A digest of the protocol:
as §4

Series [9] has as its system Mus musculus. Description: Upregulation of TFRC mRNA expression in tumor of BALB/C nu/nu mouse xenografted with human SK-OV-3 cells at 25 mg/kg, ip administered every 2 days for 40 days by qPCR analysis. Type of series: functional, organism-based. The settings on record: time 40.0 day. A digest of the protocol: as §1
Series [10] deals with Mus musculus. Description: Upregulation of Sat1 mRNA expression in tumor of BALB/C nu/nu mouse xenografted with human SK-OV-3 cells at 25 mg/kg, ip administered every 2 days for 40 days by qPCR analysis. The settings on record: time 40.0 day. Type of series: functional, organism-based. Summed up:
as §1

In series [11] the test system is Mus musculus. Put plainly: Upregulation of Nfe2l2 mRNA expression in tumor of BALB/C nu/nu mouse xenografted with human U-87 MG cells at 25 mg/kg, ip administered every 2 days for 40 days by qPCR analysis. Type of series: functional, organism-based. The settings on record: time 40.0 day. Summed up:
as §1

The subject of series [12] is Mus musculus. Put plainly: Upregulation of Slc7a11 mRNA expression in tumor of BALB/C nu/nu mouse xenografted with human SK-OV-3 cells at 25 mg/kg, ip administered every 2 days for 40 days by qPCR analysis. Type of series: functional, organism-based. The settings on record: time 40.0 day. A digest of the protocol: as §1
The subject of series [13] is Mus musculus. Description: Upregulation of Gls2 mRNA expression in tumor of BALB/C nu/nu mouse xenografted with human SK-OV-3 cells at 25 mg/kg, ip administered every 2 days for 40 days by qPCR analysis. Type of series: functional, organism-based. The settings on record: time 40.0 day. Summed up: as §4
Series [14] has as its system Mus musculus. Put plainly: Upregulation of Akr1c3 mRNA expression in tumor of BALB/C nu/nu mouse xenografted with human U-87 MG cells at 25 mg/kg, ip administered every 2 days for 40 days by qPCR analysis. It counts as functional, organism-based. The settings on record: time 40.0 day. Summed up:
as §4

Series [15] deals with SK-OV-3. Put plainly: Induction of ferroptosis-mediated antitumor activity against human SK-OV-3 cells xenografted in BALB/C nu/nu mouse assessed as increase in Fe2+ level in tumor at 25 mg/kg, ip administered every 2 days for 40 days. The note with it: time 40.0 day. Type of series: functional, organism-based. Summed up: as §3
In series [16] the test system is Mus musculus. Description: Upregulation of Cars mRNA expression in tumor of BALB/C nu/nu mouse xenografted with human U-87 MG cells at 25 mg/kg, ip administered every 2 days for 40 days by qPCR analysis. It counts as functional, organism-based. The settings on record: time 40.0 day. A digest of the protocol: as §4
The test system of series [17] is Mus musculus. Put plainly: Upregulation of ENDOG mRNA expression in tumor of BALB/C nu/nu mouse xenografted with human U-87 MG cells at 25 mg/kg, ip administered every 2 days for 40 days by qPCR analysis. The settings on record: time 40.0 day. Type of series: functional, organism-based. Summed up: as §4
Series [18] concerns Mus musculus. Put plainly: Upregulation of Cbs mRNA expression in tumor of BALB/C nu/nu mouse xenografted with human U-87 MG cells at 25 mg/kg, ip administered every 2 days for 40 days by qPCR analysis. Type of series: functional, organism-based. The settings on record: time 40.0 day. A digest of the protocol:
as §4

For series [19], the system named is SK-OV-3. Put plainly: Antitumor activity against human SK-OV-3 cells xenografted in BALB/C nu/nu mouse assessed as reduction in Ki67 expression in tumor at 25 mg/kg, ip administered every 2 days for 40 days by immunofluoresence staining based assay. It counts as functional, organism-based. The settings on record: time 40.0 day. A digest of the protocol:
as §2

On to `COc1cc(C(=O)c2cn(-c3ncccn3)cc2-c2ccco2)cc(OC)c1OC`, for which the result in the series with Mus musculus [1], in the series on U-87MG ATCC [2], in the series on U-87MG ATCC [3], in the series with Mus musculus [4], with U-87MG ATCC [5] and with Mus musculus [6] was Active. Also, the outcome in the series on Mus musculus [7], in the series with Mus musculus [8], in the series on Mus musculus [9], in the series with Mus musculus [10], with Mus musculus [11] and in the series with Mus musculus [12] was Active. Moreover, the outcome with Mus musculus [13], with Mus musculus [14], with SK-OV-3 [15], with Mus musculus [16], in the series on Mus musculus [17] and in the series with Mus musculus [18] was Active. Also, the result in the series with SK-OV-3 [19] was Active. In addition, the Activity entry with T-cell line was “Toxic”.
